Tests used:
[1] = system: MDCK; test: Antiproliferative activity against MDCK cells after 72 hrs by MTT assay; format: cell-based; settings: Canis lupus familiaris
Outline: (§1)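 MTT assay. Log-phase cells were seeded at 3×10^3 cells/well and left overnight, then exposed to serial dilutions of compound (DMSO solutions) for 72 h in RPMI 1640 with 10% heat-inactivated FBS at 37 °C, 5% CO2. MTT (5 mg/mL, 20 µL) was added for 4 h at 37 °C and the formazan dissolved in DMSO. A490 was read. % inhibition = (1 − sample OD/control OD)×100; IC50 is the 50% growth-inhibition concentration. Triplicates, n = 3 independent experiments.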

[2] = system: HT-29; test: Antiproliferative activity against human HT-29 cells after 72 hrs by MTT assay; format: functional, cell-based; settings: HT-29, 72 h; outline: as §1
[3] = system: HepG2; test: Induction of apoptosis in human HepG2 cells assessed as disruption of mitochondrial membrane potential by measuring mean fluorescence intensity at 4 uM after 72 hrs by Rh123 staining based flow cytometry (reference value: 26410); format: functional
[4] = system: HepG2; test: Induction of apoptosis in human HepG2 cells assessed as necrotic cells at 3 uM after 72 hrs by Annexin-V-FITC/propidium iodide staining based flow cytometry (reference value: 0.5%); format: functional
[5] = system: HeLa; test: Antiproliferative activity against human HeLa cells after 72 hrs by MTT assay; format: functional, cell-based; outline: as §1
[6] = system: HepG2; test: Induction of apoptosis in human HepG2 cells assessed as increase in intracellular calcium level by measuring mean fluorescence intensity at 2 uM after 72 hrs by Fluo-3AM dye based flow cytometry (reference value: 1992); format: functional
Outline: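 HepG2 cells at 1×10^5 cells/well were grown 24 h, then treated with compound for 72 h. Cells were harvested, washed in cold PBS and resuspended in HBSS containing 10 µM Fluo-3 AM for 30 min at 37 °C in the dark. Flow cytometry used 488 nm excitation; the read-out was mean fluorescence intensity against an untreated control.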

[7] = system: HepG2; test: Induction of apoptosis in human HepG2 cells assessed as early apoptotic cells at 3 uM after 72 hrs by Annexin-V-FITC/propidium iodide staining based flow cytometry (reference value: 3.7%); format: functional
[8] = system: A549; test: Potency index, ratio of cisplatin IC50 to compound IC50 for human A549 cells; format: functional
Outline: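 Ratios were calculated from MTT IC50 values (72 h exposure, A490 read-out, n = 3). Potency index = cisplatin IC50 / compound IC50. Therapeutic index = MDCK IC50 / tumour-line IC50.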

[9] = system: HepG2; test: Induction of apoptosis in human HepG2 cells assessed as nuclear fragmentation after 72 hrs by DAPI staining based fluorescent microscopic method; format: functional, cell-based
Outline: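 HepG2 cells were plated at 4×10^3 cells/well in six-well plates and grown 12 h, then treated at 1.5, 3 or 6 µM for 72 h. Cells were washed in PBS, fixed in 4% paraformaldehyde and stained with 1 mg/mL DAPI for 1 min in the dark. Nuclei were viewed by fluorescence microscopy at 200×.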

[10] = system: HepG2; test: Induction of apoptosis in human HepG2 cells assessed as early apoptotic cells at 2 uM after 72 hrs by Annexin-V-FITC/propidium iodide staining based flow cytometry (reference value: 3.7%); format: functional
[11] = system: A549; test: Antiproliferative activity against human A549 cells after 72 hrs by MTT assay; format: functional, cell-based; settings: A549, 72 h; outline: as §1
[12] = system: BGC-823; test: Antiproliferative activity against human BGC823 cells after 72 hrs by MTT assay; format: functional, cell-based; settings: BGC-823, 72 h; outline: as §1
[13] = system: HepG2; test: Induction of apoptosis in human HepG2 cells assessed as viable cells at 4 uM after 72 hrs by Annexin-V-FITC/propidium iodide staining based flow cytometry (reference value: 93.2%); format: functional; settings: HepG2, 72 h, read-out: Activity

## C=C(C)[C@@H]1CC[C@]2(C(=O)OCc3nc(C)c(C)nc3C)CC[C@]3(C)[C@H](CC[C@@H]4[C@@]5(C)CC[C@H](OC(=O)[C@H](C)NC(=O)CNC)C(C)(C)[C@@H]5CC[C@]43C)[C@@H]12
[1]
  IC50: 10.8 µM
[2]
  IC50: 1.7 µM
[3]
  Flu intensity: 2147
[4]
  Activity: 1.2%
[5]
  IC50: 1.74 µM
[6]
  Flu intensity: 2743
[7]
  Activity: 11.3%
[8]
  Ratio IC50: 2
[9]
  Activity: Dose-dependent effect
[10]
  Activity: 6.1%
[11]
  IC50: 3.25 µM
[12]
  IC50: 1.79 µM
[13]
  viability at 4 µM: 62.2%

Source: ChEMBL document CHEMBL4049390, “Combination of amino acid/dipeptide with ligustrazine-betulinic acid as antitumor agents” (Eur J Med Chem, 2017)
